Screening data as filed in PubChem.
NPR2 activator: GC-B (human) receptor activation; activation, % at 10 µM; 370,000 tested, 0.11% active; AID 1920062; HEK293-GC-B cells, CNP EC30, cGMP TR-FRET; 0% at EC30 CNP, 100% saturating CNP;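 active = activation at 10 µM reaching about 35% in either raw or pattern-adjusted values, limit read from the data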
Target sequence (P20594 whole entry, looked up): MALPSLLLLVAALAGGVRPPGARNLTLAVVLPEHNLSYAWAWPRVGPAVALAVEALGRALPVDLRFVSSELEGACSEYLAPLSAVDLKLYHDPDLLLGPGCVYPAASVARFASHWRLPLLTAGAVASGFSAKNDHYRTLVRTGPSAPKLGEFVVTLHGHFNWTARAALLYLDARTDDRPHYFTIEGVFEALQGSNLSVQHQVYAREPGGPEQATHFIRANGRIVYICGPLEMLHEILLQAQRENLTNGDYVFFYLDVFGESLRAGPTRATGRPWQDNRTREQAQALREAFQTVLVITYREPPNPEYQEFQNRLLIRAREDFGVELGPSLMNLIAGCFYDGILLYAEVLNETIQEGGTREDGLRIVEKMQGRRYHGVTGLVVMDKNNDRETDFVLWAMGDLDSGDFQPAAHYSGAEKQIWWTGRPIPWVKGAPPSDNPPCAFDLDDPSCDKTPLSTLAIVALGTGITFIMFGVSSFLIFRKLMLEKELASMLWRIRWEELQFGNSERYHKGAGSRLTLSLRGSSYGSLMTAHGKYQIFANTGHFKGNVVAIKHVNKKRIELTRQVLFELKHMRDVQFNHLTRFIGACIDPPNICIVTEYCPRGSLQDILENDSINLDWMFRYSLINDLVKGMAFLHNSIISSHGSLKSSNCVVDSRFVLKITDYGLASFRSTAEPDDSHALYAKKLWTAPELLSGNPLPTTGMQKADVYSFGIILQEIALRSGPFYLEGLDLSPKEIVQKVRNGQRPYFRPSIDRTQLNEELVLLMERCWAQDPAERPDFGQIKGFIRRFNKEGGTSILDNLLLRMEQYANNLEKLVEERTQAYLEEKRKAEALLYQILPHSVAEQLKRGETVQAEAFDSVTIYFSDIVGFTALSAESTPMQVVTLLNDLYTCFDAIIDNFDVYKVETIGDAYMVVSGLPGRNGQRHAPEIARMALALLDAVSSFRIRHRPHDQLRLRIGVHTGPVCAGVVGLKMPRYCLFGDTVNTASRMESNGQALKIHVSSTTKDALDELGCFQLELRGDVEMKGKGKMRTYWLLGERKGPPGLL
XiGFP reactiv: X-chromosome reactivation activator. XiGFP mouse fibroblasts, % GFP-positive cells imaging, 3 d; cells co-treated with 5-aza-dC sensitizer; scaled so ellipticine positive control = 100%. activation, % at 7.58 µM. 360,000 tested, 0.055% active. AID 743238;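 active = mean normalized replicate activation at least 10% and every replicate at or above 10%; inconclusive = only one of the two criteria met; inactive = mean below 10% and not all replicates reach 10%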;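 also: 0% = median of on-plate neutral control wells and 100% = ellipticine 6 µM median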
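System: SV40-immortalized XiGFP fibroblast cells, line 68-5-11 / Incubation: 3-day compound exposure, then 15 min fixation at room temperature / Compound: single concentration per compound, delivered by pin transfer / Buffer or medium: DMEM plus 5-aza-dC sensitizer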
GC-A act: GC-A (human) enzyme activation. P16066. HEK293 GC-A cells, cGMP TR-FRET, EC30 ANP; 0% at EC30 ANP, 100% saturating ANP. activation, % at 10 µM. 370,000 tested, 0.14% active. AID 1671463; in the data active = activation above about 40%
CaV13 ICDI inh: Primary screen for inhibitors of IQ motif and Ca2+-dependent inactivation inhibitor domain binding in CACNA1D, Förster resonance energy transfer in living cells, …; HEK cells, CFP/YFP FRET ICDI-IQ, plate reader, 10 min; percent FRET-ratio fall versus neutral wells; 340,000 tested, 0.098% active; inhibition, % at 12.3 µM;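 active = mean replicate inhibition of at least 30% and at least 1% of replicates passing that level; inconclusive = only one of the two criteria is met; inactive = neither criterion is met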;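 also: 0% = median of the neutral control wells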
Vif imaging: blocks HIV Vif function; inhibition, % at 7.49 µM; 340,000 tested, 0.35% active; HEK293T cells, Vif self-association by quenched fluorescence, imaging, 24 h; in the data active = inhibition above about 50%, passing the limit was not always enough; inconclusive = no clear call, values can overlap the other calls; inactive = below about 31%
N-glyco inh: N-linked glycosylation inhibition. 360,000 tested, 0.23% active. AID 588692. reporter increase, % at 12.5 µM. D54 ERlucT glycosylation luciferase reporter, 24 h; percent of 100 nM tunicamycin response;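 active = mean luciferase reporter signal, scaled so untreated is 0 and the glycosylation-blocking control 100, at or above a set limit in every replicate; inconclusive = mean reaches the limit but not every replicate does; inactive = mean below the limit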;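 also: luciferase carries N-glycosylation sites so blocking glycosylation raises the light; 0% = median of neutral control wells and 100% = median of 100 nM tunicamycin wells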
Starred values were filed as active, the others as inactive; u = inconclusive; x = not tested or not shown; + = active, no number. Sampled rows, rich in hits. Any-hit rate of the full collection: about 0.7%.

SMILES | NPR2 activator | XiGFP reactiv | GC-A act | CaV13 ICDI inh | Vif imaging | N-glyco inh
NC(=O)CC(NC(=O)c1ccc(Br)cc1)c1ccc(NC2CCCCC2)c([N+](=O)[O-])c1 (stereo not drawn) | -5 | 0 | 1 | -9 | -1 | 24
COc1cccc(S(=O)(=O)Nc2ccc3c(c2)[C@@H]2C[C@@H](CC(=O)NCc4cccc(F)c4)O[C@H](CO)[C@@H]2O3)c1 | x | 0 | x | x | x | x
NC(=O)c1sc2nc(-c3ccccc3)ccc2c1N | -2 | 0 | 18 | -13 | 61* | 6
CCC(=O)N(Cc1cc2ccc(C)cc2n2nnnc12)C1CCCCC1 | 9 | x | 5 | -4 | -4 | 0
O=C(C[C@@H]1C/C=C/CC[C@H](Cc2ccc(F)cc2)C(=O)OC[C@@H](Cc2ccccc2)NC1=O)N[C@H](CO)Cc1ccccc1 | -1 | 0 | -1 | -5 | 8 | 126*
O=c1[nH]c(CSc2nnnn2-c2ccc(Cl)cc2)nc2ccccc12 | -1 | 0 | -7 | -4 | 5 | 0
Cc1ccccc1NC(=S)NC1CCCC1 | 6 | 0 | -2 | 1 | 59* | 1
O=C(C[C@H]1CC[C@H](NC(=O)c2ccccc2)[C@@H](CO)O1)NCc1ccncn1 | x | 0 | x | x | x | x
CCOc1ccc(N2C(=O)/C(=C/c3cccs3)N(CC(=O)OC)C2=S)cc1 | 8 | x | 12 | -9 | 97* | 3
COCCNC(=S)N/N=C/c1ccc(-c2ccc([N+](=O)[O-])cc2)o1 | -2 | 2 | 2 | + | 5 | 0
COc1cc(/C=C(\C#N)C(=O)NC(C)C)cc(Cl)c1O | -5 | 0 | -5 | 48* | 15 | 0
OC[C@H]1[C@@H](c2ccc(C#Cc3ccccc3)cc2)[C@@H]2CN(CC3CCOCC3)CCCCN12 | x | 0 | x | x | x | x
CCOC(=O)CS(=O)(=O)c1nc(-c2ccccc2)cc(C(F)(F)F)n1 | 10 | x | 54* | -4 | 1 | -16
CCOC(=O)c1sc(-c2ccc(Br)cc2)cc1N | -7 | x | 6 | -8 | 2 | -4
Cc1c(NC(=O)c2ccc(S(=O)(=O)N(C)C)cc2)cccc1-n1cnnn1 | 4 | 0 | 6 | -6 | 11 | 3
CC(C)N(C(=O)[C@H]1C[C@H](CC(=O)NCCN2CCOCC2)C(=O)N2CCc3c([nH]c4cc(CCC(=O)N(C)C)ccc34)[C@]12C)C(C)C | 5 | 0 | 3 | -7 | 103* | 2
ClCc1nnc(-c2cc3c(s2)CCCC3)o1 | 2 | 0 | 54* | 2 | 4 | -1
CCn1c2ccccc2c2cc(NC(=O)COc3ccccc3OC)ccc21 | -3 | x | -2 | -7 | 1 | 16
CC1=C(C(=O)N2CCOCC2)C(c2cccc3ccccc23)NC(=S)N1 (stereo not drawn) | 3 | 0 | 3 | -5 | x | -1
C[C@@]12C(=O)Nc3cc(F)ccc3C(=O)N1[C@H]1c3ccccc3OC[C@@H]1[C@@H]2c1ccccc1 | x | x | x | x | -1 | 26*
O=C(c1cnn2c(C(F)(F)F)cc(-c3ccc4c(c3)OCO4)nc12)N1CCCCC1 | 49* | x | 44* | -4 | 2 | 3
CC(C)CC#Cc1ccc2c(c1)O[C@@H](CN(C)C(=O)C1CC1)[C@H](C)CN([C@@H](C)CO)S2(=O)=O | x | 0 | x | x | x | x
COc1ccc2c3c(n(C)c2c1)[C@@H](CO)N(CC1CCCCC1)CC31CCN(C(C)=O)CC1 | x | 0 | x | x | x | x
Cc1ccc(/C=C2/NC(=O)N(Cc3ccc(Br)cc3)C2=O)o1 | 49* | 0 | 3 | -5 | 1 | 2
COc1cc([N+](=O)[O-])cc2sc(NC(=O)C(C)(C)C)nc12 | -3 | 0 | 21 | -20 | 7 | 1
COc1ccc2c3c([nH]c2c1)[C@H](CO)N(C(=O)C1CCC1)CC31CN(C)C1 | x | 0 | x | x | x | x
COc1c(Br)cc(Br)cc1/C=C1/C(=O)N=C(N)N1C | -3 | 0 | -11 | -6 | 96* | 0
CC#CCN1c2ccccc2[C@]23C[C@@H](C(=O)OC)N(C(=O)c4cc(C)oc4C)C2=NC(C(=O)OC)=C(C(=O)OC)[C@H]13 | -18 | 0 | -7 | -4 | -1 | 33*
